# Statin myotox sup – suppressors of statin myotoxicity in C2C12 myotubes, primary screen, cell-based, single point, plate reader; C2C12 myotubes + simvastatin, ATP luminescence, 48 h; scaled: DMSO 0, geranylgeraniol control 100; rescue of ATP level, % at 7.49 µM; 0.78% of 330,000 active; AID 602340, 2012;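 active = mean ATP rescue above about 67%, or every replicate alone reaching that limit, limit read from the data, passing the limit was not always enough; inconclusive = no clear call, values can overlap the other calls; inactive = mean under the limit and some replicate under it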;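 note: myotubes were challenged with 10 µM simvastatin during compound exposure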
# FGF22 binding – binders of human FGF22 protein, primary screen, FGF22 synaptogenesis inhibitor project, biophysical, thermal shift, single point | Fibroblast growth factor 22 (Homo sapiens), Q9HCT0 | recombinant FGF22 thermal shift, SYPRO orange fluorescence; percent of sucrose octasulfate shift, DMSO zero | activity (Tm shift, normalised), % at 9.99 µM | 1.5% of 340,000 active | AID 651658, 2012;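 active = mean Tm shift, scaled 0 neutral to 100 positive control, at about 1.3% or above, every replicate too, limit read from the data; inconclusive = no clear call, values can overlap the other calls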
# E-selectin induc – E-selectin induction in HUVECs, primary screen, imaging, HUVEC, immunofluorescence imaging, single point; P16581; normalized: neutral wells 0, TNF-alpha wells 100; activation, % at 7.58 µM; 0.37% of 260,000 active;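 active = mean E-selectin-positive cell signal at least 10% of the positive control, reached in at least 60% of replicates, without over 20% cell loss; inconclusive = no rule given, readout overlaps actives, possibly toxicity-flagged; inactive = the rest, including those meeting only one limit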
# Target sequence (P16581 whole entry, looked up): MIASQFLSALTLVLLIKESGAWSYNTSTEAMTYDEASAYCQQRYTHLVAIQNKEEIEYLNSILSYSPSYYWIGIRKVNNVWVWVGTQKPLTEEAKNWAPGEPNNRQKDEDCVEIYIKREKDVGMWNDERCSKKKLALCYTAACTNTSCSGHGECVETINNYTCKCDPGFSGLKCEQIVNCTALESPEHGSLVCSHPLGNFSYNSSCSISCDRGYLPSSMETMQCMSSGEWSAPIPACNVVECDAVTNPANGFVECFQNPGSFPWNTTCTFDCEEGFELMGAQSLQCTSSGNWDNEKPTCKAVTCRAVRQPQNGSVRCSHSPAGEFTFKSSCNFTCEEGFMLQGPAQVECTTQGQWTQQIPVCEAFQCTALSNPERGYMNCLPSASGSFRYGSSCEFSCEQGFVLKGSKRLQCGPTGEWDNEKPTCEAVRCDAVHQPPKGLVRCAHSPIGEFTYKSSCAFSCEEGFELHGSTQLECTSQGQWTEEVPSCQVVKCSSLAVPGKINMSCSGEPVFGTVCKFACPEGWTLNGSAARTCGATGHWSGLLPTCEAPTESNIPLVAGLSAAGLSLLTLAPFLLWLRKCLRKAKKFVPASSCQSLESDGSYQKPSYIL
#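 Assay system: HUVEC primary endothelial cells. Input: 3,000 HUVEC seeded per well. Doses: one compound dose added by pin transfer. Read-out basis: % PE-positive cells. Benchmarks: TNF-alpha high, DMSO low. Detection: immunofluorescence imaging. Buffer or medium: EGM-2, gelatin.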
# PglD DTNB – C. jejuni PglD acetyltransferase inhibitors, primary screen, biochemical, DTNB colorimetric, single point | inhibition, % at 12.5 µM | AID 602405, 2012 | purified PglD enzyme, DTNB colorimetric CoA detection | 0.098% of 360,000 active; in the data active = inhibition above about 16%, passing the limit was not always enough; inconclusive = no clear call, values can overlap the other calls
# DENV2 CPE – inhibitors of DENV2 cytopathic effect, primary screen, cell-based, plate reader, single concentration; DENV2-infected cells, cytopathic effect rescue; CPE inhibition, % at 9.99 µM; 1.7% of 350,000 active; in the data active = CPE inhibition above about 20%, passing the limit was not always enough; inconclusive = no clear call, values can overlap the other calls; tested in BHK-21 cells;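 note: 0% = median of neutral control wells and 100% = median of positive control wells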
# Xi reactivation – activators of inactive X chromosome reactivation, primary screen, imaging, XiGFP fibroblasts, GFP high-content imaging, set 2. XiGFP mouse fibroblasts, % GFP-positive cells imaging, 3 d; cells co-treated with 5-aza-dC sensitizer; scaled so ellipticine positive control = 100%. activation, % at 7.58 µM. 0.055% of 360,000 active;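 active = mean normalized replicate activation at least 10% and every replicate at or above 10%; inconclusive = only one of the two criteria met; inactive = mean below 10% and not all replicates reach 10%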;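 note: 0% = median of on-plate neutral control wells and 100% = ellipticine 6 µM median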
#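 Material: SV40-immortalized XiGFP fibroblast cells, line 68-5-11 | Buffer or medium: DMEM containing 5-aza-dC | Dosing: One concentration, pinned | Times: 3 d treatment, 15 min room-temperature fixation | Controls: Ellipticine 6 µM positive control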
# * = called active by the depositor; ? = inconclusive; · = not tested or not shown; ! = a repeat was not active. An excerpt weighted towards active compounds, which were near 3.3% of everything screened.
SMILES,Statin myotox sup,FGF22 binding,E-selectin induc,PglD DTNB,DENV2 CPE,Xi reactivation
CCCCCSc1nncc(=O)[nH]1,3,·,·,-1,·,·
CC1(NC(=O)c2ccccc2)CCN(CCc2cccs2)C1=O (stereo not given),-3,0,0,2,-17,0
COc1ccc2c(c1)CCC/C2=N/OC(=O)c1ccccc1OC,·,44*,·,·,1,0
CCC(O)c1cnc(OCc2ccccc2)nc1OCc1ccccc1 (stereo not given),12,30*,0,1,3,0
C[C@H](NC(=O)c1ccc(Cl)cc1)C(=O)OCn1nnc2ccccc2c1=O,6,0,·,-1,-2,0
CCC(=O)N/N=C/c1ccc(-c2ccc([N+](=O)[O-])cc2)o1,-8,43,·,1,-5,0
CCCC(=O)N1CC2(C1)CN(C(C)=O)[C@H](CO)c1c2c2ccc(OC)cc2n1C,·,0,18,·,?,1
COc1ccc(S(=O)(=O)N[C@@H]2C=C[C@@H](CC(=O)NCCc3ccccc3)O[C@H]2CO)cc1,-1,-1,0,0,-3,0
CN1CCN(C(=O)C[C@H]2CC[C@@H]3[C@H](COC[C@@H](O)CN3S(=O)(=O)c3cccc(Cl)c3)O2)CC1,10,0,0,0,23*,0
CCC(=O)Nc1ccc2c(c1)C(=O)N(C)[C@H]1CC[C@H](CC(=O)NCCc3ccncc3)O[C@H]1CO2,0,·,0,·,·,0
CCCC(=O)Nc1c(C(=O)OCC)[nH]c2ccccc12,-1,0,3,-12,3,0
CCCNC(=O)N1CCC2(CC1)CN(C(=O)COC)[C@H](CO)c1[nH]c3cc(OC)ccc3c12,·,0,0,·,28*,0
CC(C)(O)/C=C/C[C@](C)(O)C1CC[C@]2(C)C1[C@H](O[C@H]1O[C@@H](CO)[C@H](O)[C@@H](O)[C@@H]1O)CC1[C@@]3(C)CC[C@H](O)C(C)(C)C3[C@@H](O)C[C@]12C (stereo not given in full),5,0,0,7,42*,0
O=C(NC1CCN(C(=O)NCc2ccccc2)CC1)c1ccco1,101*,·,·,3,·,·
COc1ccc(N2C(=O)C(CN3CCN(C)CC3)C2c2ccccc2)cc1 (stereo not given),·,44*,·,·,-4,0
CC(C)C(=O)Nc1nnc(S(=O)(=O)N2CCCc3ccccc32)s1,4,0,0,4,-2,0
C[C@@H]1CCCCO[C@@H](CN(C)C(=O)Cc2ccccc2)[C@@H](C)CN([C@@H](C)CO)C(=O)c2cc(NS(=O)(=O)c3ccc(F)cc3)ccc2O1,·,0,0,0,-7,0
COc1ccc(-c2c(C(=O)c3ccccc3)[nH]c(N)c2C(=O)NCCc2c[nH]c3ccccc23)cc1,·,0,1,·,31*,0
O=C(c1ccccc1)N1C[C@@H]2[C@H](c3ccccc31)[C@H](CO)N2C(=O)CN1CCOCC1,9,0,1,2,17,0
CC(C)NC(=O)N1[C@H](CO)[C@@H](c2ccccc2)C12CN(C(=O)c1ccccn1)C2,·,0,1,·,10,0
C[C@H](CO)N1C[C@H](C)[C@H](CN(C)C(=O)Nc2cccc3ccccc23)Oc2c(NS(=O)(=O)c3cccs3)cccc2C1=O,-37,-1,0,1,3,-1
Cc1cc(C)nc(-n2ncc(C#N)c2N)n1,·,0,·,·,2,0
O=C(NC1CCC1)[C@@H]1[C@@H](CO)[C@@H]2Cn3c(ccc(-c4ccncc4)c3=O)[C@@H]2N1CCc1ccccc1,·,·,0,·,-7,0
CO[C@@H]1CN(C)C(=O)c2cc(NC(=O)Cc3ccccc3)ccc2OC[C@H](C)N(C(C)=O)C[C@H]1C,-6,0,0,0,2,0
O=c1c2cnn(-c3ccc(F)cc3)c2ncn1Cc1cccnc1,3,·,·,-1,·,·
SMILES,Statin myotox sup,FGF22 binding,E-selectin induc,PglD DTNB,DENV2 CPE,Xi reactivation
CCCC#Cc1ccc2c(c1)O[C@@H](CN(C)CC1CCCC1)[C@H](C)CN([C@H](C)CO)S2(=O)=O,·,0,0,·,60*,0
COC(=O)c1c(C)oc2ccc(NS(=O)(=O)c3cc(OC)ccc3OC)cc12,121*,·,·,1,·,·
CC(C)CC#Cc1ccc([C@H]2[C@H](CO)N3C(=O)CN(C(=O)Cc4ccccc4)C[C@@H]23)cc1,·,·,0,·,-5,0
CCOC(=O)c1cnc2c(-c3ccc(Cl)cc3)c(C)nn2c1N,87*,·,·,4,·,·
CCC(=O)Nc1ccc2c(c1)C(=O)N(C)[C@@H]1CC[C@@H](CC(=O)N[C@H](C)c3ccccc3)O[C@H]1CO2,10,0,0,2,10,0
Cc1ccc(S(=O)(=O)Nc2ccc3c(c2)C(=O)N([C@@H](C)CO)C[C@H](C)[C@@H](CN(C)C(=O)c2ccccc2)OCCCC[C@@H](C)O3)cc1,·,·,·,-4,-4,0
C=CCc1cc(/C=C/c2nc(O)c([N+](=O)[O-])c(=O)[nH]2)cc(OC)c1O,·,43*,·,·,4,0
COc1ccc(NC(=O)N(C)C[C@H]2Oc3ccc(NC(=O)Nc4ccc(F)cc4)cc3CC(=O)N([C@H](C)CO)C[C@@H]2C)cc1,-14,0,0,-7,-8,0
CN(C)C(=O)c1cccc(-c2ccc3c(c2)[C@@H]2[C@@H](CCN2C(=O)c2cccc(F)c2)[C@H](CO)N3C)c1,21,0,0,2,39*,0
C[C@@H]1CCCCO[C@@H](CN(C)CC2CCCCC2)[C@H](C)CN([C@@H](C)CO)C(=O)c2cc(NC(=O)Nc3ccc(F)cc3)ccc2O1,·,0,0,-1,29*,0
O=C(C[C@@H]1C[C@H]2c3cc(NC(=O)C4CCOCC4)ccc3O[C@H]2[C@H](CO)O1)NC1CCCCC1,-5,·,0,3,5,0
Cc1onc(-c2ccccc2)c1C(=O)Nc1ccc2c(c1)OCCO2,16,0,·,7,-1,·
C[C@@H]1CN([C@@H](C)CO)C(=O)Cc2cc(NC(=O)Nc3ccc(F)cc3)ccc2O[C@H]1CN(C)Cc1ccccc1,-27,0,0,2,-5,0
CN1CCN(c2ccccc2NC(=O)c2cccc([N+](=O)[O-])c2)CC1,5,44*,0,-10,-6,0
CSc1ccc(CNc2ccccn2)cc1,82*,·,·,-2,·,·
COC(=O)c1ccccc1-c1ccc(/C=N/NC(N)=O)o1,-2,2.9*,1,-4,9,0
Cc1ccc(S(=O)(=O)N2C[C@H]3[C@H]4C(=O)N(Cc5ccccc5)C(=O)[C@H]4CC(=O)[C@H]3[C@@H]2c2ccccc2F)cc1,-5,40,3,-6,-6,0
